Results as given in ChEMBL document CHEMBL1137372, “Structural investigation of the 7-chloro-3-hydroxy-1H-quinazoline-2,4-dione scaffold to obtain AMPA and kainate receptor selective antagonists. Synthesis, pharmacological, and molecular modeling studies” (J Med Chem, 2006).

Experiments:
[1] = molecular target: Glutamate receptor ionotropic, AMPA (Rattus norvegicus) (UniProt P19491+P19492+P19493+P19490); assay: Displacement of [3H]AMPA from AMPA receptor in rat cortical synaptic membrane at 100 uM; format: cell membranes
[2] = molecular target: Glutamate NMDA receptor (Rattus norvegicus) (UniProt P35439+Q00959+Q00960+Q00961+Q62645+Q8VHN2+Q9R1M7); assay: Displacement of [3H]glycine from Gly/NMDA receptor in rat cortical synaptic membrane at 100 uM; format: cell membranes
Rattus norvegicus [3] = species: Rattus norvegicus; assay: Displacement of [3H]KA from high affinity KA receptor in rat cortical membrane at 100 uM; format: cell membranes
Method in brief: (§1)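 Rat cortical membranes were used for the high-affinity and low-affinity [3H]kainate binding assays, following earlier published methods. Test compound was made as a 1 mM stock in 50% DMSO and diluted in buffer. The value is percent inhibition of specific binding at 100 µM.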

[4] = molecular target: Glutamate receptor ionotropic, AMPA (Rattus norvegicus, UniProt P19490+P19491+P19492+P19493); assay: Displacement of [3H]AMPA from AMPA receptor in rat cortical synaptic membrane; format: cell membranes
Glutamate NMDA receptor = assay: Displacement of [3H]glycine from Gly/NMDA receptor in rat cortical synaptic membrane; format: cell membranes
[5] = Displacement of [3H]KA from high affinity KA receptor in rat cortical membrane; format: cell membranes
Method in brief: (§2)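 High- and low-affinity [3H]kainate binding to rat cortical membranes. Compounds were made up as a 1 mM stock in 50% DMSO and diluted in buffer. IC50s came from three or four displacement curves using four to six concentrations in triplicate, fitted with ALLFIT. Ki values are mean ± SEM of three or four determinations in triplicate.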

[6] = Antagonist activity against NMDA receptor assessed as inhibition of NMDA-induced depolarization in mouse cortex; format: functional, tissue-based
Method in brief: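 Mouse cortical wedge preparation. Depolarization was evoked with 5 µM NMDA. The IC50 is the concentration giving 50% inhibition of the depolarization, as mean ± SEM of three separate determinations.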

[7] = molecular target: Glutamate receptor ionotropic, AMPA (Mus musculus, UniProt P23818+P23819+Q9Z2W8+Q9Z2W9); assay: Antagonist activity against AMPA receptor assessed as inhibition of SAMPA-induced depolarization of mouse cortex
Rattus norvegicus [8] = species: Rattus norvegicus; assay: Displacement of [3H]KA from low affinity KA receptor in rat cortical membrane at 100 uM; format: cell membranes; method in brief: as §1
[9] = Displacement of [3H]KA from low affinity KA receptor in rat cortical membrane; format: cell membranes; method in brief: as §2
Mus musculus [10] = assay: Antinociceptive activity in mouse at 1 mg/kg, po measured as number of acetic acid-induced writhes by abdominal constriction assay; format: functional, Abdomen
Mus musculus [11] = assay: Antinociceptive activity in mouse at 0.1 mg/kg, po measured as number of acetic acid-induced writhes by abdominal constriction assay; format: functional, Abdomen
Mus musculus [12] = assay: Antinociceptive activity in mouse at 10 mg/kg, po measured as number of acetic acid-induced writhes by abdominal constriction assay; format: functional, Abdomen
Mus musculus [13] = assay: Activity against mouse motor coordination measured as number of falls from the rod in 30 sec by rotarod test at 20 mg/kg, po after 30 mins; format: functional
Method in brief: (§3)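 Mice on a 3-cm rod rotating at 16 rpm, up to five at once. Drug dispersed in 1% sodium CMC and given po in 10 mL kg^-1 30 min before testing. Falls from the rod in 30 s were counted before treatment and at 30, 45 and 60 min after. Each value is the mean of eight mice.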

Mus musculus [14] = assay: Activity against mouse motor coordination measured as number of falls from the rod in 30 sec by rotarod test at 20 mg/kg, po after 45 mins; format: functional; method in brief: as §3
Mus musculus [15] = assay: Activity against mouse motor coordination measured as number of falls from the rod in 30 sec by rotarod test at 20 mg/kg, po after 60 mins; format: functional; method in brief: as §3
Mus musculus [16] = assay: Activity against mouse motor coordination measured as number of falls from the rod in 30 sec by rotarod test at 50 mg/kg, po after 30 mins; format: functional; method in brief: as §3
Mus musculus [17] = assay: Activity against mouse motor coordination measured as number of falls from the rod in 30 sec by rotarod test at 50 mg/kg, po after 45 mins; format: functional; method in brief: as §3
Mus musculus [18] = assay: Activity against mouse motor coordination measured as number of falls from the rod in 30 sec by rotarod test at 50 mg/kg, po after 60 mins; format: functional; method in brief: as §3
Mus musculus [19] = assay: Antinociceptive activity in mouse at 5 mg/kg, po measured as number of acetic acid-induced writhes by abdominal constriction assay; format: functional, Abdomen

inhibition [1] [%]	inhibition [2] [%]	inhibition (Rattus norvegicus [3]) [%]	Ki [4] [µM]	Ki (Glutamate NMDA receptor) [µM]	IC50 [5] [µM]	SMILES	also measured
33	27	32				O=C(NCc1ccccc1)Nc1cc2c(=O)n(O)c(=O)[nH]c2cc1Cl	
			6.2	42	10	O=C1C=CCN1c1cc2c(=O)n(O)c(=O)[nH]c2cc1Cl	
			4.2	22.7	6.2	O=Cc1ccn(-c2cc3c(=O)n(O)c(=O)[nH]c3cc2Cl)c1	
35	32	20				COC(=O)c1cccc(C(=O)Nc2cc3c(=O)n(O)c(=O)[nH]c3cc2Cl)c1	
26	37	11				O=C1OCCC1On1c(=O)[nH]c2cc(Cl)ccc2c1=O (racemic)	
29	40				12.9	O=C(O)c1ccc(C(=O)Nc2cc3c(=O)n(O)c(=O)[nH]c3cc2Cl)cc1	inhibition (Rattus norvegicus [8]): 0%
	20		117		46	N[C@@H](Cn1ccc(=O)n(Cc2ccccc2C(=O)O)c1=O)C(=O)O	IC50 [9]: 15 µM
				0.24	140	O=c1[nH]c2cc(Cl)ccc2c(=O)n1O	
9	0	5				CCOC(=O)COn1c(=O)[nH]c2cc(Cl)ccc2c1=O	
	33		45		52	O=C(Nc1cc2c(=O)n(O)c(=O)[nH]c2cc1Cl)c1ccccc1	
	32		60		100	O=C(O)c1cccc(C(=O)Nc2cc3c(=O)n(O)c(=O)[nH]c3cc2Cl)c1	inhibition (Rattus norvegicus [8]): 0%
	40		16.5		0.62	O=C(O)c1ccccc1C(=O)Nc1cc2c(=O)n(O)c(=O)[nH]c2cc1Cl	Activity (Mus musculus [10]): 26.1; Activity (Mus musculus [11]): 34.7; Activity (Mus musculus [12]): 24.5; Activity (Mus musculus [13]): 3.3; Activity (Mus musculus [14]): 2.6; Activity (Mus musculus [15]): 1.7; Activity (Mus musculus [16]): 4.8; Activity (Mus musculus [17]): 3.7; Activity (Mus musculus [18]): 3.2; IC50 [9]: 1.6 µM
		5	99	90		O=C(O)COn1c(=O)[nH]c2cc(Cl)ccc2c1=O	
43	10	28				COC(=O)c1ccc(C(=O)Nc2cc3c(=O)n(O)c(=O)[nH]c3cc2Cl)cc1	
	8		8.4		5.4	O=C(O)CCC(=O)Nc1cc2c(=O)n(O)c(=O)[nH]c2cc1Cl	
		44	36	88		O=C1CCC(=O)N1c1cc2c(=O)n(O)c(=O)[nH]c2cc1Cl	
	44		1.3		13	O=C(O)c1ccn(-c2cc3c(=O)n(O)c(=O)[nH]c3cc2Cl)c1	
35	40	10				O=C(O)C(CCO)On1c(=O)[nH]c2cc(Cl)ccc2c1=O (racemic)	
			16.6	1	8.2	O=c1[nH]c2cc(Cl)c(-n3cccc3)cc2c(=O)n1O	
						O=C(O)Cc1ccccc1Nc1c(Cl)cccc1Cl [DICLOFENAC]	Activity (Mus musculus [19]): 18.2

SMILES	inhibition [1] [%]	inhibition [2] [%]	inhibition (Rattus norvegicus [3]) [%]	Ki [4] [µM]	Ki (Glutamate NMDA receptor) [µM]	IC50 [5] [µM]	also measured
O=c1ccn(-c2cc3c(=O)n(O)c(=O)[nH]c3cc2Cl)cc1				0.5	25	4.1	IC50 [6]: > 80 µM; IC50 [7]: 3.5 µM
O=c1[nH]c2cc(Cl)c(-n3cnnc3)cc2c(=O)n1O		47				7	IC50 [6]: 84 µM; IC50 [7]: 4.6 µM
CN1CCc2c(-c3ccc(S(=O)(=O)N(C)C)cc3)cc3c(c2C1)NC(=O)/C3=N\OC(CCO)C(=O)O (configuration not stated)				0.043	> 30	81	
